The target in the experiment is Potassium voltage-gated channel subfamily KQT member 2 (Mus musculus) (UniProt Q9Z351). Nature of the experiment: Ability to open cloned mKCNQ2 channel expressed in Xenopus laevis oocytes at 10 uM expressed as percent of compound-free control current at -40 mV. As to conditions: Oocyte. It counts as functional, cell-based. The gist of the method: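 Two-electrode voltage clamp of Xenopus laevis oocytes injected with ~50 nL mKCNQ2 cRNA, kept at 17 °C in ND96 (mM: NaCl 90, KCl 1.0, CaCl2 1.0, MgCl2 1.0, HEPES 5.0, pH 7.5) with 5% horse serum and penicillin/streptomycin. Holding potential -90 mV, 10 mV steps from -80 to +40 mV. Current at -40 mV with 10 μM compound taken as % of compound-free control; mean ± SEM of ≥5 oocytes.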
Chain of Potassium voltage-gated channel subfamily KQT member 2 (Mus musculus) (Q9Z351 whole entry): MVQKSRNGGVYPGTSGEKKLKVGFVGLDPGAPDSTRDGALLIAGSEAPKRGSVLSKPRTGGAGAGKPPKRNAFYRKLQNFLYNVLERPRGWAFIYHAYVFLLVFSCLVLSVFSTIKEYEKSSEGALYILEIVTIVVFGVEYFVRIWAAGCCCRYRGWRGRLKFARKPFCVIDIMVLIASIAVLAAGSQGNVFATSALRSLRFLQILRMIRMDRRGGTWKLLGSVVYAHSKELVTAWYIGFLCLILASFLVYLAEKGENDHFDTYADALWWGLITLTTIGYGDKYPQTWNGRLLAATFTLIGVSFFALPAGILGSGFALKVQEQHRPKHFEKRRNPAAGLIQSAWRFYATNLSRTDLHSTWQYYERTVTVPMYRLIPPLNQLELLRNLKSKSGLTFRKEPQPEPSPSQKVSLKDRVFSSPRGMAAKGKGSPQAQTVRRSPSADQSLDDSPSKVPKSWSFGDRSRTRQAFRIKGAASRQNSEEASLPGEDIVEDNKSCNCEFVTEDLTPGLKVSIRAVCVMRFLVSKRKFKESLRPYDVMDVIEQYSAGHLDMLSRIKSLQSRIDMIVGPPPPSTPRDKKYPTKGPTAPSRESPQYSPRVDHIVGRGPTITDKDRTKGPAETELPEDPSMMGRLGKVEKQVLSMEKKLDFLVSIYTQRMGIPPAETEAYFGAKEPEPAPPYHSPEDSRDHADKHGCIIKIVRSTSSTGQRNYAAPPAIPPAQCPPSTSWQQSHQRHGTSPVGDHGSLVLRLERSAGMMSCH
Turning to `C[C@H](NC(=O)/C=C/c1ccccc1)c1cccc(N(C)C)c1`, the KCNQ2 current at -40 mV as percent of compound-free control is 110%.

In the case of `CC1CN(c2cccc([C@H](C)NC(=O)/C=C/c3ccccc3F)c2)CC(C)O1` (stereo partly specified), the KCNQ2 current at -40 mV as percent of compound-free control amounted to 135%.

For the compound `CC1CN(c2cccc([C@H](C)NC(=O)/C=C/c3ccc(F)cc3)c2)CC(C)O1` (stereo partly specified), the KCNQ2 current at -40 mV as percent of compound-free control came to 133%.

Consider `COc1ccccc1/C=C/C(=O)N[C@@H](C)c1cccc(N2CCOCC2)c1`, for which the KCNQ2 current at -40 mV as percent of compound-free control was 99%.

With `COc1ccc(N2CCOCC2)cc1[C@H](C)NC(=O)/C=C/c1ccccc1`, the KCNQ2 current at -40 mV as percent of compound-free control stood at 98%.

On to `C[C@H](NC(=O)/C=C/c1ccccc1)c1cccc(N2CCCOCC2)c1`, for which the KCNQ2 current at -40 mV as percent of compound-free control was determined as 110%.

In turn, `CC1CN(c2cccc([C@H](C)NC(=O)/C=C/c3ccccc3)c2)CC(C)O1` (stereo partly specified) yielded a KCNQ2 current at -40 mV as percent of compound-free control of 138%.

`C[C@H](NC(=O)CCc1ccccc1)c1cccc(N2CCOCC2)c1` returned a KCNQ2 current at -40 mV as percent of compound-free control of 105%.

`C[C@H](NC(=O)/C=C/c1ccccc1)c1ccc(F)c(N2CCOCC2)c1` yielded a KCNQ2 current at -40 mV as percent of compound-free control of 129%.

As to `C[C@H](NC(=O)/C=C/c1ccccc1F)c1cccc(N2CCN(C)CC2)c1`, the KCNQ2 current at -40 mV as percent of compound-free control was determined as 107%.

Take `COc1ccc(/C=C/C(=O)N[C@@H](C)c2cccc(N3CCOCC3)c2)cc1`: the KCNQ2 current at -40 mV as percent of compound-free control stood at 140%.

As to `C[C@H](NC(=O)/C=C/c1ccc(F)cc1F)c1cccc(N2CCOCC2)c1`, the KCNQ2 current at -40 mV as percent of compound-free control came out at 124%.

In turn, `C[C@H](NC(=O)/C=C/c1cccc(F)c1)c1cccc(N2CCOCC2)c1` registered a KCNQ2 current at -40 mV as percent of compound-free control of 127%.

For the compound `C[C@@H](c1cccc(N2CCOCC2)c1)N(C)C(=O)/C=C/c1ccccc1`, the KCNQ2 current at -40 mV as percent of compound-free control came out at 72%.

`COc1ccc([C@H](C)NC(=O)/C=C/c2ccccc2)cc1N1CCOCC1` yielded a KCNQ2 current at -40 mV as percent of compound-free control of 96%.

Compound `C[C@H](NC(=O)/C=C/c1ccc(F)cc1)c1ccc(F)c(N2CCOCC2)c1` registered a KCNQ2 current at -40 mV as percent of compound-free control of 142%.

In turn, `C[C@H](NC(=O)/C=C/c1ccccc1F)c1cccc(N2CCOCC2)c1` yielded a KCNQ2 current at -40 mV as percent of compound-free control of 121%.

As for `C[C@H](NC(=O)/C=C/c1ccc(F)cc1)c1cccc(N2CCOCC2)c1`, the KCNQ2 current at -40 mV as percent of compound-free control stood at 88%.

Compound `C[C@H](NC(=O)/C=C/c1ccccc1)c1cccc(N2CC3CC2CO3)c1` (stereo partly specified) displayed a KCNQ2 current at -40 mV as percent of compound-free control of 104%.

The compound `C[C@H](NC(=O)/C=C/c1cc(F)ccc1F)c1cccc(N2CCOCC2)c1` yielded a KCNQ2 current at -40 mV as percent of compound-free control of 102%.

In turn, `C[C@H](NC(=O)/C=C/c1ccccc1)c1cccc(N2CCOCC2)c1` showed a KCNQ2 current at -40 mV as percent of compound-free control of 163%.

Turning to `C[C@@H](NC(=O)/C=C/c1ccccc1)c1cccc(N2CCOCC2)c1`, the KCNQ2 current at -40 mV as percent of compound-free control is 96%.

`C[C@H](NC/C=C/c1ccccc1)c1cccc(N2CCOCC2)c1` came in with a KCNQ2 current at -40 mV as percent of compound-free control of 98%.

`CC1=C(C(=O)N[C@@H](C)c2cccc(N3CCOCC3)c2)Cc2ccccc21` registered a KCNQ2 current at -40 mV as percent of compound-free control of 101%.

Consider `O=C(/C=C/c1ccccc1)NCc1cccc(N2CCOCC2)c1`, for which the KCNQ2 current at -40 mV as percent of compound-free control is 110%.

For the compound `COc1cccc(/C=C/C(=O)N[C@@H](C)c2cccc(N3CCOCC3)c2)c1`, the KCNQ2 current at -40 mV as percent of compound-free control was 132%.
